Reference: ChEMBL document CHEMBL1142929, “The use of aminoglycoside derivatives to study the mechanism of aminoglycoside 6'-N-acetyltransferase and the role of 6'-NH2 in antibacterial activity” (2007)
The source made the active and inactive calls. The calls are words filed in the database; no cut-off is given here.

Experiments:
Escherichia coli [1] = experiment: Antibacterial activity against kanamycin-resistant Escherichia coli pETAACWT at 30 ug/disc […]; assay type: functional, organism-based
Escherichia coli [2] = experiment: Antibacterial activity against kanamycin-resistant Escherichia coli JR67 at 30 ug/disc […]; assay type: functional, organism-based
Escherichia coli [3] = experiment: Antibacterial activity against kanamycin-resistant Escherichia coli JR66 at 30 ug/disc […]; assay type: functional, organism-based
Escherichia coli [4] = experiment: Antibacterial activity against gentamycin-resistant Escherichia coli JR88 at 30 ug/disc […]; assay type: functional, organism-based
Escherichia coli [5] = experiment: Antimicrobial activity against Escherichia coli MG1655 by dilution method; assay type: functional
Summary of the method: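 MIC by standard broth dilution: overnight MG1655 cultures in LB (aminoglycoside-sensitive strain) diluted 100-fold, growth read as OD at 600 nm.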

Staphylococcus aureus = experiment: Antibacterial activity against Staphylococcus aureus at 30 ug/disc […]; assay type: functional, organism-based; settings: in the assay text read “paper disc method” for “dilution method”
Summary of the method: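 Disc diffusion on LB solid medium with 30 µg compound per paper disc; growth inhibition of the S. aureus strain (sensitive to usual antibiotics) scored visually.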

Enterococcus faecium = experiment: Inhibition of Enterococcus faecium aminoglycoside 6'-N-acetyltransferase
Escherichia coli [6] = experiment: Antibacterial activity against kanamycin-resistant Escherichia coli pSF815A-1 at 30 ug/disc […]; assay type: functional, organism-based

Row | Structure (SMILES) | Activity (Escherichia coli [1]) | Activity (Escherichia coli [2]) | Activity (Escherichia coli [3]) | Activity (Escherichia coli [4]) | MIC (Escherichia coli [5]) [µg/mL] | Activity (Staphylococcus aureus) | Activity (Enterococcus faecium) | Activity (Escherichia coli [6])
1 | N[C@H]1[C@@H](O[C@H]2[C@H](O)[C@@H](O)[C@H](N)C[C@@H]2N)O[C@H](CNC(=O)CO)[C@@H](O)[C@@H]1O | inactive | inactive | inactive | inactive | < 25 | inactive | inactive | –
2 | [N-]=[N+]=NCC(=O)NC[C@H]1O[C@H](O[C@H]2[C@H](O)[C@@H](O)[C@H](N)C[C@@H]2N)[C@H](N)[C@@H](O)[C@@H]1O | inactive | inactive | inactive | inactive | – | inactive | inactive | –
3 | NCCC(=O)NC[C@H]1O[C@H](O[C@H]2[C@H](O)[C@@H](O)[C@H](N)C[C@@H]2N)[C@H](N)[C@@H](O)[C@@H]1O | inactive | inactive | inactive | inactive | – | inactive | inactive | –
4 | NCC(=O)NC[C@H]1O[C@H](O[C@H]2[C@H](O)[C@@H](O)[C@H](N)C[C@@H]2N)[C@H](N)[C@@H](O)[C@@H]1O | inactive | inactive | inactive | inactive | < 50 | inactive | inactive | –
5 | N[C@H]1[C@@H](O[C@H]2[C@H](O)[C@@H](O)[C@H](N)C[C@@H]2N)O[C@H](CNC(=O)c2ccccc2)[C@@H](O)[C@@H]1O | inactive | inactive | inactive | inactive | – | inactive | inactive | inactive
6 | C#CCC(=O)NC[C@H]1O[C@H](O[C@H]2[C@H](O)[C@@H](O)[C@H](N)C[C@@H]2N)[C@H](N)[C@@H](O)[C@@H]1O | inactive | inactive | inactive | inactive | – | inactive | inactive | –
7 | NC[C@H]1O[C@H](O[C@H]2[C@H](O)[C@@H](O)[C@H](N)C[C@@H]2N)[C@H](N)[C@@H](O)[C@@H]1O [NEAMINE] | – | – | – | – | < 6.25 | – | – | –
8 | N[C@H]1[C@@H](O[C@H]2[C@H](O)[C@@H](O)[C@H](N)C[C@@H]2N)O[C@H](CNC(=O)Cc2cccc3ccccc23)[C@@H](O)[C@@H]1O | inactive | inactive | inactive | inactive | – | inactive | inactive | –
9 | N[C@H]1[C@@H](O[C@H]2[C@H](O)[C@@H](O)[C@H](N)C[C@@H]2N)O[C@H](CNC(=O)CS)[C@@H](O)[C@@H]1O | inactive | inactive | inactive | inactive | – | inactive | inactive | –
